# Scp-1 inhibitor = Scp-1 (human) phosphatase inhibition. Recombinant Scp1, phosphopeptide, malachite green phosphate absorbance. AID 493091. actives 0.88% (n = 340,000). inhibition, % at 20 µM;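 active means inhibition above about 50% at 20 µM, limit read from the data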;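 further: plate controls were DMSO wells with enzyme for no effect and wells lacking enzyme for full effect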
# Target sequence (Q9GZU7 76-261 limits assumed): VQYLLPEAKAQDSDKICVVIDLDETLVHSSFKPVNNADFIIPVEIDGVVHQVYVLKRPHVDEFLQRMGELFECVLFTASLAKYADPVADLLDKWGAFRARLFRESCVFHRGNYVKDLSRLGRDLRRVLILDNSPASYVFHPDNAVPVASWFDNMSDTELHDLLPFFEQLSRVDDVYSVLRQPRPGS
#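 Assay system: SCP-1 catalytic fragment, aa 76-261 | Buffer or medium: Tris acetate buffer pH 5.5 with MgCl2 and Tween-20 | Compound: One concentration, 20 µM, with 1.0% DMSO | Also added: Phospho 17-mer peptide substrate | Signal: Absorbance at 630 nm | Incubation: 45 min enzyme reaction at room temperature | Measure: % inhibition of SCP-1 phosphate liberation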
# DNMT1 block = DNMT1 (human) enzyme inhibition | P26358 | DNMT1 molecular beacon, Hinp1I cleavage, fluorescence | inhibition (reported as % activation of signal), % at 10 µM | actives 0.83% (n = 360,000) | AID 588458; in the data active means inhibition above about 50%
# STEP block = STEP (human) phosphatase inhibition | recombinant STEP, OMFP fluorogenic substrate, fluorescence | AID 588621 | P54829 | inhibition, % at 20 µM | actives 0.25% (n = 360,000);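 active means inhibition at 20 µM, scaled per plate between control wells, above about 37%, limit read from the data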;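 further: 0% = DMSO with enzyme and substrate and 100% = substrate only without enzyme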
#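 Measure: Control-normalized % inhibition with plate pattern correction | Test system: STEP phosphatase, cell-free reaction | Medium: pH 6.0 Bis-Tris with DTT and Tween 20 | Technique: Fluorescence, 480/540 nm | Times: Reaction 20 min, ambient temperature | Doses: Single compound dose of 20 µM, 1% DMSO final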
# CFTR F508del cor = CFTR F508del correction in bronchial cells. CFBE cells, YFP halide quenching; stimulated with forskolin plus potentiator P3; % fluorescence drop versus neutral controls. activity (quench increase), % at 7.58 µM. actives 0.36% (n = 350,000);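 active means mean added fluorescence quench of at least 8% versus neutral control, with both replicates also reaching 8%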;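 further: cells transiently co-express mutant CFTR-F508del with the halide-sensitive YFP; corrector assay measuring rescue of mutant channel to the surface after 24 h compound exposure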
# LMPTP inh = LMPTP (human) inhibition | P24666 | recombinant LMPTP-A, OMFP fluorogenic substrate, fluorescence intensity | inhibition, % at 20 µM | actives 0.22% (n = 360,000);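 active means compounds that cut the enzyme signal by at least half of the control window in the single-dose screen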;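 further: plate controls were DMSO wells with enzyme plus substrate for no effect and substrate without enzyme for full effect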
# Target sequence (P24666 whole entry, looked up): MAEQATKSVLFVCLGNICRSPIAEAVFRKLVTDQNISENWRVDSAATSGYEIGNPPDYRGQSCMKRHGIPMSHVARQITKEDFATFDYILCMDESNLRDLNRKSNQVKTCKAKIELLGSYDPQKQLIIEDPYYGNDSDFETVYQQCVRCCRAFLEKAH
#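 Test system – LMPTP-A enzyme · Amount – LMPTP-A at 0.625 nM final in the reaction · Buffer or medium – Bis-Tris pH 6.0, DTT, detergent · Reagent – OMFP 400 µM · Doses – single 20 µM dose · Schedule – reaction 50 min, room temperature, dark · Detection – fluorescence intensity of OMFP turnover product · Evaluation – percent inhibition versus substrate-only and uninhibited controls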
# SUMO1-SIM PPI = modulators of human SUMO1-mediated protein-protein interactions; AID 602429; SUMO1 binding to a labelled peptide, TR-FRET, 1 h; inhibition, % at 20 µM; actives 0.33% (n = 360,000); P63165; in the data active means inhibition above about 37%
# Target sequence (P63165 whole entry, looked up): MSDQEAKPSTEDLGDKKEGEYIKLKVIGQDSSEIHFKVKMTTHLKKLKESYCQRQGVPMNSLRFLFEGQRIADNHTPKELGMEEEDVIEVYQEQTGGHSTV
# Scp-1 conf = confirmation of human Scp-1 phosphatase inhibitors; recombinant SCP-1 catalytic domain, phosphate release, malachite green absorbance; actives 61% (n = 2,500); shares compounds with Scp-1 inhibitor; inhibition, % at 20 µM;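 further: plate controls were DMSO with enzyme for no effect and buffer wells lacking enzyme for full effect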
# Scp-1 MG ctr = counter-screen for Scp-1 inhibitors: colorimetric interference; shares compounds with Scp-1 inhibitor; Colorimetric interference counterscreen, malachite green absorbance 630 nm; apparent inhibition (interference), % at 20 µM; 2,500 tested, under 10 active;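 further: compounds added after enzyme reaction finished so only phosphate colour detection is probed; plate controls were DMSO wells with completed Scp-1 reaction for no effect and substrate wells lacking enzyme for full effect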
# Scp1 DSF = binds human Scp-1, shifting its melting temperature; thermal shift relative to vanadate control, % at 40 µM; Recombinant SCP1, Sypro Orange thermal shift Tm; shares compounds with Scp-1 inhibitor; actives 25% (n = 1,500); AID 540329;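 active means substances whose mean melting-temperature shift, as a percentage of the reference inhibitor's shift, reaches about 5.3%, limit read from the data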;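 further: 0% = Tm of DMSO wells and 100% = Tm with sodium orthovanadate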
# DNMT1 interf DR = shows spectral interference in the DNMT1 beacon assay; IC50, µM; molecular beacon fluorescence, spectral interference counter-screen; AID 602382; 200 tested, under 10 active; shares compounds with DNMT1 block; call rule not given here
# DNMT1 confirm = confirmation of human DNMT1 inhibitors. shares compounds with DNMT1 block. DNMT1 molecular beacon HinP1I cleavage, fluorescence. inhibition, % at 10 µM. actives 8% (n = 2,300). AID 602385;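 active means average inhibition of at least 30% in the single-concentration confirmation test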
# DNMT1 interf = shows spectral interference in the DNMT1 beacon assay. activation (fluorescence interference), % at 10 µM. DNMT1 molecular beacon spectral interference counterscreen, fluorescence 485/520. actives 1% (n = 2,300). shares compounds with DNMT1 block;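 active means activation of at least 30% at 10 µM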;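 further: DNMT1 catalytic domain with a HinP1I cleavage step and a FAM/dabcyl DNA beacon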
# STEP conf = STEP (human) phosphatase inhibition, single concentration confirmation; shares compounds with STEP block; recombinant STEP, OMFP fluorogenic substrate, fluorescence; inhibition, % at 20 µM; actives 32% (n = 520); call rule not given here;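 further: 0% = enzyme with substrate plus DMSO and 100% = substrate without enzyme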
# Starred values were filed as active, the others as inactive; · = not tested or not shown. In the library only some 1.6% were active in any assay of this set; here they are far more common.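 How the source made its calls, unless noted: active means inhibition of at least 30% at 20 µM; inactive means the rest.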
SMILES,Scp-1 inhibitor,DNMT1 block,STEP block,CFTR F508del cor,LMPTP inh,SUMO1-SIM PPI,Scp-1 conf,Scp-1 MG ctr,Scp1 DSF,DNMT1 confirm,DNMT1 interf,others
Cc1cc(/C=C2\C(=O)NC(=O)N(c3ccccc3F)C2=O)c(C)n1-c1cc(C(=O)O)cc(C(=O)O)c1,54.7*,87.2*,41.6*,0.6,1.2,13.2,31.7*,-15.3,9.9*,27.0,0.9,DNMT1 interf DR=>99
COc1cc2c3c(c1OC)-c1cc(O)ccc1CC3NCC2 (centres undefined),-7.5,0.5,6.8,·,-0.7,1.2,·,·,·,·,·,
COc1ccc(CN2C(=O)NC(=O)/C(=C/c3ccoc3)C2=O)cc1,71.5*,100.8*,67.6*,0.8,24.4,32.5,70.6*,-13.4,0.7,10.8,-1.4,
O=C1NC(=O)N(Cc2ccco2)C(=O)/C1=C/c1cccn1CCOc1ccccc1Cl,5.5,69.5*,0.1,·,2.9,20.1,·,·,·,22.4,-0.1,
CCN(CC)P(=O)(NC(=O)C(Cl)(Cl)Cl)N(CC)CC.[Cl-].[Cl-].[Cl-].[Nd+3],101.3*,27.3,87.2*,-2.0,44.5,106.7*,70.3*,-17.0,-8.5,·,·,STEP conf=25.3*
O=C(Cc1ccccc1)N1CCCCN2[C@H](CO)[C@H](c3ccc(-c4ccccc4)cc3)[C@H]2C1,·,·,·,-1.1,·,·,·,·,·,·,·,
O=C(Cc1ccccn1)N1CCCCN2[C@H](CO)[C@H](c3ccc(-c4ccccc4F)cc3)[C@H]2C1,·,·,·,-1.3,·,·,·,·,·,·,·,
O=C1c2ccccc2-c2cccc3cccc1c23,49.4,54.3*,6.5,-5.7,11.4,-14.7,·,·,·,34.6*,1.6,DNMT1 interf DR=>99
O=C(Cc1cccnc1)N1CCCCN2[C@H](C1)[C@H](c1ccc(/C=C/c3ccccc3)cc1)[C@@H]2CO,·,·,·,3.1,·,·,·,·,·,·,·,
Cc1ccc2c(c1Cl)NC(C(=O)O)C1CC(Sc3ccccc3[N+](=O)[O-])C(Cl)C21 (centres undefined),59.5*,70.7*,4.7,·,41.6,30.5,65.1*,-15.6,17.7*,22.1,1.0,
CCCNC(=O)[C@@H]1[C@@H](CO)[C@@H]2Cn3c(cccc3=O)[C@H]1N2CCC,·,·,·,-0.3,·,·,·,·,·,·,·,
CC[N+](C)(CC)CCCCOc1ccc2c(c1)C(=O)c1cc(OCCCC[N+](C)(CC)CC)ccc1-2,102.7*,53.6*,2.5,6.6,3.1,-47.7,62.0*,-2.1,0.9,39.1*,-6.8,DNMT1 interf DR=>99
C[C@H]1[C@H](OC(=O)CCC(=O)NCc2ccc(C(=O)O)cc2)O[C@@H]2O[C@@]3(C)CC[C@H]4[C@H](C)CC[C@@H]1C24OO3,3.6,-0.1,-1.0,·,-0.5,8.1,·,·,·,·,·,
O=C(Cc1ccncc1)N1CCCCN2[C@@H](CO)[C@H](c3ccc(C#Cc4ccccc4F)cc3)[C@@H]2C1,·,·,·,4.8,·,·,·,·,·,·,·,
O=C1NC(=O)C(=Cc2ccc(SC3CCCCC3)o2)C(=O)N1,53.2*,86.5*,0.6,·,5.4,8.8,74.8*,-8.7,-7.0,9.7,0.1,
CCCC#Cc1ccc([C@H]2[C@H]3CN(C(=O)Cc4ccccn4)CCCCN3[C@H]2CO)cc1,·,·,·,-2.6,·,·,·,·,·,·,·,
